From ChEMBL document CHEMBL1124493, “Synthesis and tumor uptake of 5-82Br- and 5-131I-labeled 5-halo-1-(2-fluoro-2-deoxy-beta-D-ribofuranosyl)uracils” (J Med Chem, 1989)
Each block holds one molecule with its values, some of them ahead of it.

Key:
[1] = tested on: Mus musculus; experiment: Biodistribution of intravenously injected [82Br]-labeled compound in kidney of BDF1 female mice bearing subcutaneous Lewis lung carcinoma after 8 hours; assay type: ADME, organism-based; conditions: in vivo, iv
Procedure, shortened: (§1)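 Female BDF1 mice with subcutaneous Lewis lung carcinoma given an iv injection of [82Br]-labelled nucleoside, 47-130 μg carrying 20-60 kBq 82Br. Tissues were excised, weighed wet and γ-counted. Values are percent injected dose per gram of wet tissue, mean ± standard deviation of six animals, with organ-to-tumour ratios derived.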

[2] = tested on: Mus musculus; experiment: Biodistribution of intravenously injected [82Br]-labeled compound in bone of BDF1 female mice bearing subcutaneous Lewis lung carcinoma after 0.25 hours; assay type: ADME, organism-based, Bone element; conditions: in vivo, iv
Procedure, shortened: (§2)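 82Br-labeled nucleoside given intravenously to female BDF1 mice bearing subcutaneous Lewis lung carcinoma, at 47-130 μg carrying 20-60 kBq. Mice sacrificed at each time point. Wet-weighed tissues γ-counted. Values are percent injected dose per gram wet tissue, mean ± SD, n = 6.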

[3] = tested on: Mus musculus; experiment: Biodistribution of intravenously injected [82Br]-labeled compound in lung of BDF1 female mice bearing subcutaneous Lewis lung carcinoma after 0.25 hours; assay type: ADME, organism-based; conditions: in vivo, iv; procedure, shortened: as §1
[4] = tested on: Mus musculus; experiment: Biodistribution of intravenously injected [82Br]-labeled compound in blood of BDF1 female mice bearing subcutaneous Lewis lung carcinoma after 0.25 hours; assay type: ADME, organism-based; conditions: in vivo, iv; procedure, shortened: as §2
[5] = tested on: Mus musculus; experiment: Biodistribution of intravenously injected [82Br]-labeled compound in gut of BDF1 female mice bearing subcutaneous Lewis lung carcinoma after 8 hours; assay type: ADME, organism-based; conditions: in vivo, iv; procedure, shortened: as §1
[6] = tested on: Mus musculus; experiment: Biodistribution of intravenously injected [82Br]-labeled compound in spleen of BDF1 female mice bearing subcutaneous Lewis lung carcinoma after 0.50 hours; assay type: ADME, organism-based; conditions: in vivo, iv, 0.5 h; procedure, shortened: as §1
[7] = tested on: Mus musculus; experiment: Biodistribution of intravenously injected [82Br]-labeled compound in tumor of BDF1 female mice bearing subcutaneous Lewis lung carcinoma after 2 hours; assay type: ADME, organism-based; conditions: in vivo, iv
[8] = tested on: Mus musculus; experiment: Biodistribution of intravenously injected [82Br]-labeled compound in heart of BDF1 female mice bearing subcutaneous Lewis lung carcinoma after 4 hours; assay type: ADME, organism-based; conditions: in vivo, iv; procedure, shortened: as §1
[9] = tested on: Mus musculus; experiment: Biodistribution of intravenously injected [82Br]-labeled compound in lung of BDF1 female mice bearing subcutaneous Lewis lung carcinoma after 0.5 hours; assay type: ADME, organism-based; conditions: in vivo, iv; procedure, shortened: as §1
[10] = tested on: Mus musculus; experiment: Biodistribution of intravenously injected [82Br]-labeled compound in tumor of BDF1 female mice bearing subcutaneous Lewis lung carcinoma after 0.50 hours; assay type: ADME, organism-based; conditions: in vivo, iv, 0.5 h
[11] = tested on: Mus musculus; experiment: Biodistribution of intravenously injected [82Br]-labeled compound in gut of BDF1 female mice bearing subcutaneous Lewis lung carcinoma after 24 hours; assay type: ADME, organism-based; conditions: in vivo, iv; procedure, shortened: as §1
[12] = tested on: Mus musculus; experiment: Biodistribution of intravenously injected [82Br]-labeled compound in muscle of BDF1 female mice bearing subcutaneous Lewis lung carcinoma after 2 hours; assay type: ADME, organism-based, Muscle tissue; conditions: in vivo, iv; procedure, shortened: as §1
[13] = tested on: Mus musculus; experiment: Biodistribution of intravenously injected [82Br]-labeled compound in lung of BDF1 female mice bearing subcutaneous Lewis lung carcinoma after 2 hours; assay type: ADME, organism-based; conditions: in vivo, iv; procedure, shortened: as §1
[14] = tested on: Mus musculus; experiment: Biodistribution of intravenously injected [82Br]-labeled compound in bone of BDF1 female mice bearing subcutaneous Lewis lung carcinoma after 24 hours; assay type: ADME, organism-based, Bone element; conditions: in vivo, iv; procedure, shortened: as §2
[15] = tested on: Mus musculus; experiment: Biodistribution of intravenously injected [131I]-labeled compound in spleen of BDF1 female mice bearing subcutaneous Lewis lung carcinoma after 8 hours; assay type: ADME, organism-based; conditions: in vivo, iv
Procedure, shortened: (§3)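 Female BDF1 mice with subcutaneous Lewis lung carcinoma given i.v. 0.5-1.8 μg of 131I-labeled nucleoside (55-110 kBq). Killed at set times. Tissues weighed wet and γ-counted. Radioactivity expressed as percent injected dose per gram wet tissue, mean ± SD of six animals.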

[16] = species: Mus musculus; experiment: Urinary [131I]5-iodouracil observed in BDF1 female mice bearing lewis lung tumor after 24 hr of injected [131I]-compound; assay type: functional, tissue-based; conditions: Urine
[17] = species: Mus musculus; experiment: Urinary [131I]- compound observed in BDF1 female mice bearing lewis lung tumor after 24 hr of injected [131I]-compound; assay type: functional, tissue-based; conditions: Urine
[18] = tested on: Mus musculus; experiment: Biodistribution of intravenously injected [131I]-labeled compound in stomach of BDF1 female mice bearing subcutaneous Lewis lung carcinoma after 24 hours; assay type: ADME, organism-based; conditions: in vivo, iv; procedure, shortened: as §3
[19] = tested on: Mus musculus; experiment: Biodistribution of intravenously injected [131I]-labeled compound in lung of BDF1 female mice bearing subcutaneous Lewis lung carcinoma after 0.5 hours; assay type: ADME, organism-based; conditions: in vivo, iv
Procedure, shortened: (§4)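 Female BDF1 mice bearing subcutaneous Lewis lung carcinoma received a single intravenous dose of 0.5-1.8 μg of the 131I-labeled nucleoside (55-110 kBq). They were sacrificed at set times, and tissues were weighed wet and γ-counted. Activity is expressed as percent of injected dose per gram of wet tissue, given as mean ± standard deviation for six animals.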

[20] = tested on: Mus musculus; experiment: Biodistribution of intravenously injected [131I]-labeled compound in stomach of BDF1 female mice bearing subcutaneous Lewis lung carcinoma after 1 hours; assay type: ADME, organism-based; conditions: in vivo, iv; procedure, shortened: as §3
[21] = tested on: Mus musculus; experiment: Biodistribution of intravenously injected [131I]-labeled compound in spleen of BDF1 female mice bearing subcutaneous Lewis lung carcinoma after 24 hours; assay type: ADME, organism-based; conditions: in vivo, iv; procedure, shortened: as §3
[22] = tested on: Mus musculus; experiment: Biodistribution of intravenously injected [131I]-labeled compound in skin of BDF1 female mice bearing subcutaneous Lewis lung carcinoma after 2 hours; assay type: ADME, organism-based, Zone of skin; conditions: in vivo, iv; procedure, shortened: as §3
[23] = species: Mus musculus; experiment: Urinary [131I]- compound observed in BDF1 female mice bearing lewis lung tumor after 6-7 hr of injected [131I]-compound; assay type: functional, tissue-based; conditions: Urine
[24] = tested on: Mus musculus; experiment: Biodistribution of intravenously injected [131I]-labeled compound in bone of BDF1 female mice bearing subcutaneous Lewis lung carcinoma after 4 hours; assay type: ADME, organism-based, Bone element; conditions: in vivo, iv; procedure, shortened: as §4
[25] = tested on: Mus musculus; experiment: Biodistribution of intravenously injected [131I]-labeled compound in blood of BDF1 female mice bearing subcutaneous Lewis lung carcinoma after 0.25 hours; assay type: ADME, organism-based; conditions: in vivo, iv; procedure, shortened: as §4
[26] = tested on: Mus musculus; experiment: Biodistribution of intravenously injected [131I]-labeled compound in lung of BDF1 female mice bearing subcutaneous Lewis lung carcinoma after 4 hours; assay type: ADME, organism-based; conditions: in vivo, iv; procedure, shortened: as §4
[27] = tested on: Mus musculus; experiment: Biodistribution of intravenously injected [131I]-labeled compound in liver of BDF1 female mice bearing subcutaneous Lewis lung carcinoma after 0.50 hours; assay type: ADME, organism-based; conditions: in vivo, iv, 0.5 h; procedure, shortened: as §4
[28] = tested on: Mus musculus; experiment: Biodistribution of intravenously injected [131I]-labeled compound in gut of BDF1 female mice bearing subcutaneous Lewis lung carcinoma after 4 hours; assay type: ADME, organism-based; conditions: in vivo, iv; procedure, shortened: as §4
[29] = species: Mus musculus; experiment: Other urinary compounds observed in BDF1 female mice bearing lewis lung tumor after 2-3 hr of injected [131I]-compound; assay type: functional, tissue-based; conditions: Urine
[30] = tested on: Mus musculus; experiment: Biodistribution of intravenously injected [131I]-labeled compound in liver of BDF1 female mice bearing subcutaneous Lewis lung carcinoma after 24 hours; assay type: ADME, organism-based; conditions: in vivo, iv; procedure, shortened: as §4
[31] = tested on: Mus musculus; experiment: Biodistribution of intravenously injected [131I]-labeled compound in muscle of BDF1 female mice bearing subcutaneous Lewis lung carcinoma after 8 hours; assay type: ADME, organism-based, Muscle tissue; conditions: in vivo, iv; procedure, shortened: as §3
[32] = tested on: Mus musculus; experiment: Biodistribution of intravenously injected [131I]-labeled compound in heart of BDF1 female mice bearing subcutaneous Lewis lung carcinoma after 24 hours; assay type: ADME, organism-based; conditions: in vivo, iv; procedure, shortened: as §4
[33] = tested on: Mus musculus; experiment: Biodistribution of intravenously injected [131I]-labeled compound in liver of BDF1 female mice bearing subcutaneous Lewis lung carcinoma after 4 hours; assay type: ADME, organism-based; conditions: in vivo, iv; procedure, shortened: as §4
[34] = species: Mus musculus; experiment: Urinary iodide observed in BDF1 female mice bearing lewis lung tumor after 2-3 hr of injected [131I]-compound; assay type: functional, tissue-based; conditions: Urine
[35] = tested on: Mus musculus; experiment: Biodistribution of intravenously injected [131I]-labeled compound in stomach of BDF1 female mice bearing subcutaneous Lewis lung carcinoma after 4 hours; assay type: ADME, organism-based; conditions: in vivo, iv; procedure, shortened: as §3
[36] = tested on: Mus musculus; experiment: Biodistribution of intravenously injected [131I]-labeled compound in skin of BDF1 female mice bearing subcutaneous Lewis lung carcinoma after 4 hours; assay type: ADME, organism-based, Zone of skin; conditions: in vivo, iv; procedure, shortened: as §3
[37] = tested on: Mus musculus; experiment: Biodistribution of intravenously injected [131I]-labeled compound in bone of BDF1 female mice bearing subcutaneous Lewis lung carcinoma after 1 hours; assay type: ADME, organism-based, Bone element; conditions: in vivo, iv; procedure, shortened: as §4
[38] = tested on: Mus musculus; experiment: Biodistribution of intravenously injected [131I]-labeled compound in gut of BDF1 female mice bearing subcutaneous Lewis lung carcinoma after 8 hours; assay type: ADME, organism-based; conditions: in vivo, iv; procedure, shortened: as §4
[39] = tested on: Mus musculus; experiment: Biodistribution of intravenously injected [131I]-labeled compound in lung of BDF1 female mice bearing subcutaneous Lewis lung carcinoma after 8 hours; assay type: ADME, organism-based; conditions: in vivo, iv; procedure, shortened: as §4

Injected dose/g [1]: 0.53% | Injected dose/g [2]: 0.52% | Injected dose/g [3]: 1.7% | Injected dose/g [4]: 2.68% | Injected dose/g [5]: 0.33% | Injected dose/g [6]: 0.59% | Injected dose/g [7]: 0.57% | Injected dose/g [8]: 0.49% | Injected dose/g [9]: 0.91% | Injected dose/g [10]: 0.95% | Injected dose/g [11]: 0.22% | Injected dose/g [12]: 0.19% | Injected dose/g [13]: 0.54% | Injected dose/g [14]: 0.14%
SMILES: O=c1[nH]c(=O)n([C@H]2O[C@@H](CO)[C@H](O)[C@H]2F)cc1Br

Injected dose/g [15]: 1% | Injected dose/g [18]: 0.21% | Injected dose/g [19]: 7.5% | Injected dose/g [20]: 4.5% | Injected dose/g [21]: 0.5% | Injected dose/g [22]: 3.2% | Injected dose/g [24]: 1.3% | Injected dose/g [25]: 19% | Injected dose/g [26]: 4.5% | Injected dose/g [27]: 4.6% | Injected dose/g [28]: 2.1% | Injected dose/g [30]: 0.1% | Injected dose/g [31]: 0.7% | Injected dose/g [32]: 0.1% | Injected dose/g [33]: 2.6% | Injected dose/g [35]: 5.7% | Injected dose/g [36]: 3.5% | Injected dose/g [37]: 1.5% | Injected dose/g [38]: 1.3% | Injected dose/g [39]: 2.6%
SMILES: O=c1[nH]c(=O)n([C@@H]2O[C@H](CO)[C@@H](O)[C@H]2F)cc1I
Radioactive constituents [16]: 0% | Radioactive constituents [17]: 37.4% | Radioactive constituents [23]: 60.2% | Radioactive constituents [29]: 3.5% | Radioactive constituents [34]: 13.7%
